Assay results from ChEMBL document CHEMBL4028856, “Discovery of Small Molecules Targeting the Synergy of Cardiac Transcription Factors GATA4 and NKX2-5” (J Med Chem, 2017).
Calls of active or inactive are those of the source. The rule behind the calls is not given here.

Biological target: GATA4/NKX2-5 (Mus musculus, UniProt P42582+Q08369)
Assay: Inhibition of mouse GATA4/NKX2-5 transcriptional synergy expressed in African green monkey COS-1 cells measured after 30 hrs by dual luciferase reporter gene assay
Type: cell-based
Outline: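 COS-1 cells co-transfected (Fugene 6, DNA:reagent 1:3) with p3xNKE-luc, Renilla pRL-TKd238 control, and pMT2-GATA4, pMT2-NKX2-5, both, or empty pMT2; DNA balanced with pMT2. Compounds added 6 h post-transfection in 0.1% DMSO, medium renewed at 24 h, lysis at 30 h. Dual-luciferase read-out, firefly/Renilla normalized to vehicle; duplicate wells.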

Chain of GATA4/NKX2-5 (Q08369 whole entry): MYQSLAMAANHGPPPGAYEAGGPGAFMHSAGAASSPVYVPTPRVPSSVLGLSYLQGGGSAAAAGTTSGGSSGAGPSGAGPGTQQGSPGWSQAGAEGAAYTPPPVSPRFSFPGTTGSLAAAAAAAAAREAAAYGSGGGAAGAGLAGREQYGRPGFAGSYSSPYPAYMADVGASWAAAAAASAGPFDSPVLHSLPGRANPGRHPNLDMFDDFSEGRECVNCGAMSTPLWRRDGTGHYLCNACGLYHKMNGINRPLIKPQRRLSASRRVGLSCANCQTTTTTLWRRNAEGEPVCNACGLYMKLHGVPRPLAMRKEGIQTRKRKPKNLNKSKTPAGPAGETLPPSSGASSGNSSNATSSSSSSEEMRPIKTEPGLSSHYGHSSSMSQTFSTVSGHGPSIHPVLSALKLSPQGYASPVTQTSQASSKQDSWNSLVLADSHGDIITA
Chain of GATA4/NKX2-5 (P42582 whole entry): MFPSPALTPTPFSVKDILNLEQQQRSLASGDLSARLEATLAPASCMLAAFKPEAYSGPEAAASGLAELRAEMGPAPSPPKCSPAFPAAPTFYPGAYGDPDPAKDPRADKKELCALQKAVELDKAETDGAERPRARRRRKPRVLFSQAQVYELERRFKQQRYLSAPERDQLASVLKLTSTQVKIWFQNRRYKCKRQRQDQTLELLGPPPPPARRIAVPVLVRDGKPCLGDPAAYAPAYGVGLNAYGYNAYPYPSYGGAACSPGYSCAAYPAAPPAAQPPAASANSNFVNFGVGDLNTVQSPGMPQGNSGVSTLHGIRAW

| SMILES | IC50 [µM] |
| --- | --- |
| Cc1onc(-c2ccccc2)c1C(=O)Nc1ccc(N2CCOCC2)cc1 | > 50 |
| COc1cccc(/C=N/n2c(S)nnc2-c2ccccc2)c1OC | 8 |
| COc1cccc(/C=N/n2c(S)nnc2-c2ccccc2)c1 | > 50 |
| CCN(CC)S(=O)(=O)c1cccc(NC(=O)c2c(-c3ccccc3)noc2C)c1 | > 50 |
| CN(C)c1ccc(/C=N/n2c(S)nnc2-c2ccncc2)cc1 | 7 |
| CC(C)CNC(=O)c1ccc(NC(=O)C2CCCCC2)cc1 | > 50 |
| CCc1ccc(/C=C2\SC(=O)NC2=O)cc1 | 21 |
| CCOc1ccc(/C=C2\SC(=O)N(CC)C2=O)cc1OCC | 26 |
| O=C1NC(=O)/C(=C/c2cccc([N+](=O)[O-])c2)S1 | 20 |
| CCC(C)c1ccc(NC(=O)c2c(-c3ccccc3Cl)noc2C)cc1 (stereo not given) | 20 |
| CCCOC(=O)c1ccc(NC(=O)c2c(-c3ccccc3)noc2C)cc1 | > 50 |
| Cc1onc(-c2ccccc2)c1C(=O)Nc1cccc(S(=O)(=O)N2CCCC2)c1 | 33 |
| CCCCOc1ccc(/C=N/n2c(S)nnc2CC)cc1 | > 50 |
| Cc1onc(-c2ccccc2)c1C(=O)Nc1ccc(OC(C)C)cc1 | 13 |
| c1ccc(-c2nonc2-c2ccccc2)cc1 | 50 |
| CC(C)(C)c1ccc(/C=N/n2c(S)nnc2-c2ccncc2)cc1 | 7 |
| Cc1onc(-c2ccccc2Cl)c1C(=O)Nc1ccc(C(C)(C)C)cc1 | 22 |
| CCOc1ccccc1/C=N/n1c(S)nnc1-c1ccccc1 | 8 |
| Cc1onc(-c2ccccc2Cl)c1C(=O)Nc1ccc(N2CCOCC2)cc1 | 38 |
| CC(C)CNC(=O)c1ccc(NC(=O)C(F)(F)F)cc1 | 42 |

| SMILES | IC50 [µM] |
| --- | --- |
| O=C(O)/C(=C/c1ccccc1)c1c(F)c(F)c(F)c(F)c1F | 50 |
| CCOc1ccc(NC(=O)c2c(-c3ccccc3)noc2C)cc1 | 20 |
| Cc1cccc(/C=N/n2c(S)nnc2-c2ccccc2)c1 | > 50 |
| COc1ccc(/C=N/n2c(SC)nnc2-c2ccccc2)cc1C | 24 |
| CC(C)(C)c1ccc(/C=N/n2c(S)nnc2-c2cccnc2)cc1 | 30 |
| CCN(CC)c1ccc(/C=N/n2c(S)nnc2C2CCCCC2)cc1 | 6 |
| Cc1onc(-c2ccccc2)c1C(=O)Nc1ccc2c(c1)OC1(CCCC1)O2 | 23 |
| CCCOc1ccc(NC(=O)c2c(-c3ccccc3)noc2C)cc1 | > 50 |
| C=CCc1cccc(/C=N/n2c(S)nnc2-c2ccccc2)c1O | 20 |
| CC(C)CCN1C(=O)S/C(=C\c2ccc(N(C)C)cc2)C1=O | 10 |
| Fc1cccc(/C=N/n2c(S)nnc2-c2ccccc2)c1 | > 50 |
| O=c1cc(-c2ccc(O)cc2)oc2cc(O)cc(O)c12 [APIGENIN] | 24 |
| Sc1nnc(-c2ccccc2)n1/N=C/c1cccc(Oc2ccccc2)c1 | 13 |
| CCN(CC)S(=O)(=O)c1cc(NC(=O)c2c(-c3ccccc3)noc2C)ccc1C | > 50 |
| CCN(CC)c1ccc(/C=N/n2c(S)nnc2-c2ccc(OC)cc2)cc1 | 19 |
| O=c1cc(-c2ccc(O)c(O)c2)oc2cc(O)cc(O)c12 [LUTEOLIN] | 22 |
| Cc1onc(-c2ccccc2)c1C(=O)Nc1ccc(Sc2nccn2C)cc1 | > 50 |
| CC(C)CNC(=O)c1ccc(NC(=O)C2CCCO2)cc1 (stereo not given) | > 50 |
| CCOc1ccc(/C=N/n2c(SC)nnc2-c2ccccc2)cc1OCC | 30 |

Biological target: GATA4/NKX2-5 (Rattus norvegicus) (UniProt P46152+O35767)
Assay: Inhibition of GATA4/NKX2-5 interaction in neonatal rat ventricular cardiomyocytes assessed as decrease in endothelin-1 induced mRNA level of ANP at 20 uM preincubated for 1 hr followed by endothelin-1 addition measured after 23 hrs by real-time PCR analysis
Outline: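 Neonatal rat ventricular myocytes (2–4-day-old Sprague-Dawley or Wistar), preplated, seeded on 6-well plates, moved to complete serum-free medium next day and cultured 24 h. Compounds (10–100 μM) added 1 h before 100 nM endothelin-1 or none; ANP and BNP mRNA quantified by RT-PCR at 24 h, normalized to 18S RNA, relative to vehicle; mean ± SD, n = 3–6.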

| SMILES | inhibition |
| --- | --- |
| Cc1onc(-c2ccccc2)c1C(=O)Nc1ccc(OC(C)C)cc1 | Active |
